Assay results as given in ChEMBL document CHEMBL5252634, “Design, synthesis and in vitro cytotoxicity evaluation of indolo-pyrazoles grafted with thiazolidinone as tubulin polymerization inhibitors” (RSC Med Chem, 2023).
Blank lines part the entries; values can stand above or below the compound they belong to. Active and inactive are the calls of the source. No cut-off for these calls is given here.

Assays:
SK-OV-3 = assay: Cytotoxicity against multidrug resistance human SK-OV-3 cells assessed as cell growth inhibition; type: functional, cell-based
PC-3 = assay: Cytotoxicity against multidrug resistance human PC-3 cells assessed as cell growth inhibition; type: functional, cell-based
[1] = Cytotoxicity against multidrug resistance human U87 cells assessed as cell growth inhibition; type: functional, cell-based, U-87MG ATCC; settings: U-87 MG
HeLa = assay: Cytotoxicity against human HeLa cells assessed as reduction in cell viability; type: functional, cell-based
HCT-15 [2] = assay: Cytotoxicity against human HCT-15 cells assessed as reduction in cell viability incubated for 4 hrs by MTT assay; type: functional, cell-based; settings: HCT-15, 4 h
HCT-15 [3] = assay: Cytotoxicity against human HCT-15 cells assessed as reduction in cell viability; type: functional, cell-based
SK-MEL-28 [4] = assay: Induction of apoptosis in human SK-MEL-28 cells assessed as morphological changes measured after 48 hrs by AO/EB staining based microscopic analysis; type: functional, cell-based; settings: dose 1.73-6.92 µM
Procedure, shortened: (§1)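 SK-MEL-28 plated at 1×10^6 cells/mL and treated at several concentrations for 48 h. Acridine orange and ethidium bromide added at 10 µg/ml, and cells imaged at once by fluorescence microscopy (ex 488/em 550 nm), 20X.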

[5] = Selectivity index, ratio of IC50 for cytotoxicity against human BEAS-2B cells to IC50 for cytotoxicity against human SK-MEL-28 cells; type: functional
A549 = assay: Cytotoxicity against human A549 cells assessed as reduction in cell viability measured after 48 hrs by MTT assay; type: functional, cell-based; settings: A549, 48 h
Procedure, shortened: (§2)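 Cells kept in medium with 10% FBS and 1% antibiotic–antimycotic at 37 °C, 5% CO2. Seeded at 3000–4000 cells/well, grown overnight, then given fresh medium with a range of concentrations (diluted from 10 mM DMSO stocks) for 48 h. MTT (0.5 mg/mL) added for 3–4 h at 37 °C. Formazan dissolved in DMSO and absorbance read at 570 nm.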

SK-MEL-28 [6] = assay: Induction of cell cycle arrest in human SK-MEL-28 cells assessed as accumulation of cells at G2/M phase at 1.73 uM incubated for 48 hrs by flow cytometry (reference value: 13.14%); type: functional
SK-MEL-28 [7] = assay: Induction of apoptosis in human SK-MEL-28 cells assessed as blebbing nucleus at 1.73 to 6.92 uM incubated for 48 hrs by DAPI staining based fluorescence microscopy; type: functional, cell-based; settings: dose 1.73-6.92 µM
Procedure, shortened: (§3)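 SK-MEL-28 exposed 48 h, then PBS-washed, fixed in 4% paraformaldehyde, permeabilized with 0.1% Triton X for 15 min and stained with 10 µg/mL DAPI. Nuclei viewed by fluorescence (ex 359/em 461 nm), 20X, with untreated controls.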

SK-MEL-28 [8] = assay: Induction of apoptosis in human SK-MEL-28 cells assessed as change in cell shape at 1.73 to 6.92 uM after 48 hrs by phase contrast microscopic analysis; type: functional, cell-based; settings: dose 1.73-6.92 µM
Procedure, shortened: (§4)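 SK-MEL-28 cells plated at 1×10^6 cells/mL, allowed to adhere overnight, then exposed to several concentrations for 48 h. Bright-field imaging at 20X to score cell shrinkage, deformation and viable cell number.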

[9] = Selectivity index, ratio of IC50 for cytotoxicity against human BEAS-2B cells to IC50 for cytotoxicity against human A549 cells; type: functional
HCT-116 = assay: Cytotoxicity against human HCT-116 cells assessed as reduction in cell viability measured after 48 hrs by MTT assay; type: functional, cell-based; settings: HCT-116, 48 h; procedure, shortened: as §2
SK-MEL-28 [10] = assay: Induction of apoptosis in human SK-MEL-28 cells assessed as budding nucleus at 1.73 to 6.92 uM incubated for 48 hrs by DAPI staining based fluorescence microscopy; type: functional, cell-based; settings: dose 1.73-6.92 µM; procedure, shortened: as §3
Tubulin (Homo sapiens) = Tubulin (Homo sapiens) (UniProt P68371+Q9H4B7+P0DPH7+P68366+Q13509+Q71U36+P04350+Q3ZCM7+P07437+P68363+Q9BQE3+Q6PEY2+Q13885+Q9BVA1+Q9BUF5); assay: Inhibition of tubulin polymerization (unknown origin) at 1.73 to 6.92 uM measured after 1 hr relative to control; type: protein-complex assay; settings: dose 1.73-6.92 µM
Procedure, shortened: (§5)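 Fluorescence-based tubulin polymerization kit: tubulin, GTP and tubulin glycerol buffer mixed and added to compound (from 10x stocks), enhancer and inhibitor reference standards, and blanks in a plate prewarmed to 37 °C. Read kinetically for 1 h at ex 360/em 450 nm.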

SK-MEL-28 [11] = assay: Induction of cell cycle arrest in human SK-MEL-28 cells assessed as accumulation of cells at G0/G1 phase at 3.46 uM incubated for 48 hrs by flow cytometry (reference value: 79.59%); type: functional
SK-MEL-28 [12] = assay: Induction of cell cycle arrest in human SK-MEL-28 cells assessed as accumulation of cells at G0/G1 phase at 6.92 uM incubated for 48 hrs by flow cytometry (reference value: 79.59%); type: functional
SK-MEL-28 [13] = assay: Induction of cell cycle arrest in human SK-MEL-28 cells assessed as accumulation of cells at G2/M phase at 3.46 uM incubated for 48 hrs by flow cytometry (reference value: 13.14%); type: functional
SK-MEL-28 [14] = assay: Induction of cell cycle arrest in human SK-MEL-28 cells assessed as accumulation of cells at S phase at 3.46 uM incubated for 48 hrs by flow cytometry (reference value: 6.34%); type: functional
SK-MEL-28 [15] = assay: Induction of cell cycle arrest in human SK-MEL-28 cells assessed as accumulation of cells at G0/G1 phase at 1.73 uM incubated for 48 hrs by flow cytometry (reference value: 79.59%); type: functional
SK-MEL-28 [16] = assay: Induction of apoptosis in human SK-MEL-28 cells assessed as apoptotic body formation at 1.73 to 6.92 uM incubated for 48 hrs by AO/EB staining based fluorescence microscopy; type: functional, cell-based; settings: dose 1.73-6.92 µM; procedure, shortened: as §1
SK-MEL-28 [17] = assay: Induction of apoptosis in human SK-MEL-28 cells assessed as cell membrane disruption at 1.73 to 6.92 uM incubated for 48 hrs by AO/EB staining based fluorescence microscopy; type: functional; settings: dose 1.73-6.92 µM; procedure, shortened: as §1
SK-MEL-28 [18] = assay: Induction of cell cycle arrest in human SK-MEL-28 cells assessed as accumulation of cells at S phase at 6.92 uM incubated for 48 hrs by flow cytometry (reference value: 6.34%); type: functional
Tubulin [19] = assay: Inhibition of tubulin polymerization (unknown origin) at 1.73 to 6.92 uM measured after 1 hr; type: protein-complex assay, Homo sapiens; procedure, shortened: as §5
B16-F10 = assay: Cytotoxicity against mouse B16-F10 cells assessed as reduction in cell viability measured after 48 hrs by MTT assay; type: functional, cell-based; settings: B16-F10, 48 h; procedure, shortened: as §2
SK-MEL-28 [20] = assay: Induction of apoptosis in human SK-MEL-28 cells assessed as reduction in live cells at 1.73 to 6.92 uM after 48 hrs by phase contrast microscopic analysis; type: functional, cell-based; settings: dose 1.73-6.92 µM; procedure, shortened: as §4
[21] = Selectivity index, ratio of IC50 for cytotoxicity against human BEAS-2B cells to IC50 for cytotoxicity against mouse B16-F10 cells; type: functional
SK-MEL-28 [22] = assay: Induction of apoptosis in human SK-MEL-28 cells assessed as nuclear condensation at 1.73 to 6.92 uM incubated for 48 hrs by DAPI staining based fluorescence microscopy; type: functional, cell-based; settings: dose 1.73-6.92 µM; procedure, shortened: as §3
SK-MEL-28 [23] = assay: Induction of apoptosis in human SK-MEL-28 cells assessed as early apoptotic cells measured after 48 hrs by annexin-V-FITC/PI double staining based flow cytometric analysis; type: functional, cell-based; settings: dose 1.73-6.92 µM
Procedure, shortened: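 1×10^6 SK-MEL-28 cells treated at various concentrations for 48 h. Cells trypsinized with supernatant retained and washed twice in ice-cold PBS. Stained with annexin V-FITC and PI in binding buffer for 15 min at room temperature in the dark, kept on ice, and analysed by flow cytometry.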

SK-MEL-28 [24] = assay: Induction of apoptosis in human SK-MEL-28 cells assessed as horseshoe-shaped nucleus at 1.73 to 6.92 uM incubated for 48 hrs by DAPI staining based fluorescence microscopy; type: functional, cell-based; settings: dose 1.73-6.92 µM; procedure, shortened: as §3
SK-MEL-28 [25] = assay: Induction of apoptosis in human SK-MEL-28 cells assessed as increase in ROS level incubated for 48 hrs by DCFDA staining based fluorescence microscopic assay; type: functional, cell-based; settings: dose 1.73-6.92 µM
Procedure, shortened: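 SK-MEL-28 seeded at 1×10^6 cells/well and treated at several concentrations for 48 h at 37 °C. DCFDA (10 µM) loaded for 30 min at 37 °C, excess washed off with PBS, and green DCF fluorescence imaged (ex 498/em 530 nm), 20X.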

SK-MEL-28 [26] = assay: Cytotoxicity against human SK-MEL-28 cells assessed as reduction in cell viability measured after 48 hrs by MTT assay; type: functional, cell-based; settings: SK-MEL-28, 48 h; procedure, shortened: as §2
SK-MEL-28 [27] = assay: Potency index, ratio of sunitinib IC50 to test compound IC50 for cytotoxicity against human SK-MEL-28 cells assessed as reduction in cell viability measured after 48 hrs by MTT assay; type: functional
SK-MEL-28 [28] = assay: Induction of cell cycle arrest in human SK-MEL-28 cells assessed as accumulation of cells at G2/M phase at 6.92 uM incubated for 48 hrs by flow cytometry (reference value: 13.14%); type: functional
SK-MEL-28 [29] = assay: Induction of apoptosis in human SK-MEL-28 cells assessed as increase in red fluorescence at 1.73 to 6.92 uM incubated for 48 hrs by AO/EB staining based fluorescence microscopy; type: functional, cell-based; settings: dose 1.73-6.92 µM; procedure, shortened: as §1
[30] = Cytotoxicity against human BEAS-2B cells assessed as reduction in cell viability measured after 48 hrs by MTT assay; type: toxicity, cell-based; procedure, shortened: as §2
SK-MEL-28 [31] = assay: Induction of apoptosis in human SK-MEL-28 cells assessed as nucleus fragmentation at 1.73 to 6.92 uM incubated for 48 hrs by DAPI staining based fluorescence microscopy; type: functional, cell-based; settings: dose 1.73-6.92 µM; procedure, shortened: as §3
[32] = Selectivity index, ratio of IC50 for cytotoxicity against human BEAS-2B cells to IC50 for cytotoxicity against human HCT-116 cells; type: functional
SK-MEL-28 [33] = assay: Induction of apoptosis in human SK-MEL-28 cells assessed as cellular shrinkage at 1.73 to 6.92 uM after 48 hrs by phase contrast microscopic analysis; type: functional, cell-based; settings: dose 1.73-6.92 µM; procedure, shortened: as §4
SK-MEL-28 [34] = assay: Induction of cell cycle arrest in human SK-MEL-28 cells assessed as accumulation of cells at S phase at 1.73 uM incubated for 48 hrs by flow cytometry (reference value: 6.34%); type: functional
Tubulin [35] = assay: Inhibition of tubulin polymerization (unknown origin); type: cell-based, Homo sapiens

SMILES: O=C(Nc1ccncc1)C(=O)c1cn(Cc2ccc(Cl)cc2)c2ccccc12 [INDIBULIN]
IC50 (SK-OV-3): 36 nM | IC50 (PC-3): 64 nM | IC50 [1]: 77 nM

SMILES: COc1cc(NC(=O)/C=C/c2cc(-c3cc(OC)c(OC)c(OC)c3)n[nH]2)cc(OC)c1OC
IC50 (HeLa): 400 nM

SMILES: COc1ccc(CC/N=C2/NC(=O)/C(=C\c3c[nH]c4ccc(Br)cc34)S2)cc1
IC50 (HCT-15 [2]): 920 nM | IC50 (HCT-15 [3]): 920 nM

inhibition (Tubulin (Homo sapiens)): 60% | IC50 (Tubulin [19]): < 1730 nM
SMILES: O=C1CS/C(=N\c2cc(-c3c[nH]c4ccccc34)nn2-c2cccc(Cl)c2)N1
Activity (SK-MEL-28 [4]): Dose-Dependent Effect | Ratio IC50 [5]: 4.59 | IC50 (A549): 11500 nM | Activity (SK-MEL-28 [6]): 14.31% | Activity (SK-MEL-28 [7]): Active | Activity (SK-MEL-28 [8]): Active | Ratio IC50 [9]: 1.38 | IC50 (HCT-116): 9020 nM | Activity (SK-MEL-28 [10]): Active | Activity (SK-MEL-28 [11]): 77.33% | Activity (SK-MEL-28 [12]): 77.01% | Activity (SK-MEL-28 [13]): 16.11% | Activity (SK-MEL-28 [14]): 6.73% | Activity (SK-MEL-28 [15]): 77.35% | Activity (SK-MEL-28 [16]): Active | Activity (SK-MEL-28 [17]): Active | Activity (SK-MEL-28 [18]): 5.7% | IC50 (B16-F10): 10800 nM | Activity (SK-MEL-28 [20]): Active | Ratio IC50 [21]: 1.47 | Activity (SK-MEL-28 [22]): Active | Activity (SK-MEL-28 [23]): Dose-Dependent Effect | Activity (SK-MEL-28 [24]): Active | Activity (SK-MEL-28 [25]): Dose-Dependent Effect | IC50 (SK-MEL-28 [26]): 3460 nM | Ratio IC50 (SK-MEL-28 [27]): 1.5 | Activity (SK-MEL-28 [28]): 16.39% | Activity (SK-MEL-28 [29]): Active | IC50 at 48 h [30]: 15900 nM | Activity (SK-MEL-28 [31]): Active | Ratio IC50 [32]: 1.76 | Activity (SK-MEL-28 [33]): Active | Activity (SK-MEL-28 [34]): 6.73%

IC50 (Tubulin [35]): 350 nM
SMILES: CCOc1ccc(-c2n[nH]cc2-c2cc(OC)c(OC)c(OC)c2)cc1
